A selection: hits, their analogues and other compounds. The true share with any hit is near 2.6%.
SENP8 block-1: SENP8 (human) protease inhibition. Q96LD8. recombinant SENP8, Nedd8 substrate fluorescence. inhibition, % at 20 µM. hit rate 0.64% among 360,000; in the data active means inhibition mostly above about 40%, no sharp cut-off; inactive means mostly below about 27%
Target sequence (Q96LD8 whole entry, looked up): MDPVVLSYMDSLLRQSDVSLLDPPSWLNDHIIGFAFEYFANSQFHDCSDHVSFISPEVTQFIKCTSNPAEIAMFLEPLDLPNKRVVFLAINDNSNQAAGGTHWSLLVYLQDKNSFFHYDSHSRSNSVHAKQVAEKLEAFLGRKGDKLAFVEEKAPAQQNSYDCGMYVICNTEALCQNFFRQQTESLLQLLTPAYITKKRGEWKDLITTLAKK
SENP7 inh: blocks the human protease SENP7; Q9BQF6; recombinant SENP7, Z-RLRGG-aminoluciferin luminescence, 40 min; inhibition, % at 5 µM; hit rate 1.5% among 330,000; AID 434973;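 active means inhibition above about 50% at the single test dose, limit read from the data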
SENP8 block-2: SENP8 protease inhibition | Q96LD8 | purified SENP8, Z-RLRGG-aminoluciferin cleavage, luminescence | inhibition, % at 10 µM | hit rate 1.2% among 330,000 | AID 2540; in the data active means inhibition above about 50%
SENP6 block: SENP6 protease inhibition; Q9GZR1; Recombinant SENP6 catalytic domain, aminoluciferin luminescence; inhibition, % at 10 µM; hit rate 1.8% among 330,000; AID 2599;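 active means inhibition above about 50% at the single tested dose, limit read from the data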
SENP1 FRET inh: SENP1 (human) catalytic domain inhibition; Q9P0U3; hit rate 0.21% among 360,000; inhibition, % at 10 µM; recombinant SENP1 catalytic domain, CyPet-SUMO1-YPet FRET cleavage;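 active means inhibition at least 30% at 10 µM, raw YFP signal under a set limit, fluorescence ratio 0.5 to 1.5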
Target sequence (Q9P0U3 419-644 limits assumed): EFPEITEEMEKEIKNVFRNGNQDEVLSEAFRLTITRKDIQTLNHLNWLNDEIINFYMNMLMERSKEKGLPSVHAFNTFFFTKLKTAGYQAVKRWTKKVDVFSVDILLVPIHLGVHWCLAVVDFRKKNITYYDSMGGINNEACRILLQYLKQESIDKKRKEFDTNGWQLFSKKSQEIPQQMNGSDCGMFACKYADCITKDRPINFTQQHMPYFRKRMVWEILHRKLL
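Material – human SENP1 catalytic domain · Input – SENP1 enzyme, 20 pM final · Compound dosing – single concentration of 10 µM compound, 0.5% DMSO final · Timing – enzyme reaction for 50 min at room temperature, dark · Measured by – FRET fluorescence in CFP and YFP emission channels · Control set – no-enzyme wells low, DMSO-plus-enzyme wells high control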
Platelet DG rel: platelet dense granule release activity | hit rate 0.22% among 300,000 | human platelet-rich plasma, SFLLRN dense granule ATP release, luminescence | inhibition, %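 (compounds screened at 7.5 µM in platelet-rich plasma)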;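 active means mean replicate score, as percent of positive control, at or above 50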
A number is an active result; n = inactive; x = no result shown.

SMILES	SENP8 block-1	SENP7 inh	SENP8 block-2	SENP6 block	SENP1 FRET inh	Platelet DG rel
Clc1ccc2nc3ccccc3cc2c1	n	x	x	x	n	x
Cc1cccc2cc3c(N)c(C(=O)N4CCOCC4)sc3nc12	n	n	n	n	42	n
Cn1cc(/C=C2\SC(=O)N(c3ccc(O)cc3)C2=O)c2ccccc21	n	n	n	63.7	n	n
Cc1noc(NS(=O)(=O)c2ccc(NC(=O)c3ccccc3NS(=O)(=O)c3ccc(F)c(F)c3)cc2)c1C	n	x	x	x	n	x
CCOc1ccc(N=Cc2ccc([N+](=O)[O-])cc2)c(O)c1	41	x	x	x	39	x
C/C(=N/Nc1ccc(C(=O)c2c(C)cc3ccccn23)cc1[N+](=O)[O-])c1ccc(O)cc1	50.2	x	x	x	n	x
Cc1cccc(N2CCN(C(=O)C(Cc3ccccc3)n3cccc3)CC2)c1C (stereo not drawn)	n	n	n	n	n	n
O=C1C=C(N2CCN(c3ccccn3)CC2)C(=O)c2c(O)ccc(O)c21	76.3	x	x	x	n	x
O=C(NC(=S)NNC(=O)c1ccccc1O)c1ccco1	n	x	x	x	n	n
Cc1ccnn1CC(=O)N/N=C/c1ccc([N+](=O)[O-])s1	n	n	n	51	n	n
COc1ccc(-c2cn3cccc(C)c3n2)cc1F	n	60	n	n	n	n
O=[N+]([O-])c1cc(Cl)cc(/C=N/Nc2nc3ccccc3s2)c1O	n	n	n	54	n	n
Cc1nc(NC(=S)NC(=O)c2ccccc2)sc1C	n	n	n	n	n	n
O=C(COC(=O)c1nc(Cl)ccc1Cl)NNC(=O)c1cccs1	n	n	n	n	n	n
O=c1c2c([nH]n1-c1ccccc1)CCSC2	46	n	n	n	n	n
Cc1cccc(NC(=O)c2ccc(N3CCOCC3)c([N+](=O)[O-])c2)n1	n	n	n	n	n	n
CCc1ccc(/C=C\C(=O)N2CCc3ccccc3C2)cc1	n	n	n	60.6	n	n
O=C(Nc1cccc(Cl)c1)c1cc(N=Nc2ccc([N+](=O)[O-])cc2Cl)ccc1O	43	n	n	n	n	n
O=C(COC(=O)c1cccc(-n2cnnn2)c1)c1ccc(F)c(F)c1	n	x	x	x	n	x
CC(C)(C)OC(=O)N1CCC(C(=O)N[C@H](C(=O)O)c2ccccc2)(c2ccccc2)CC1	n	n	n	n	n	n
C[N+]1(CN2C(=O)C3C4C=CC(C4)C3C2=O)CCCCC1 (stereo not drawn)	n	n	n	n	n	n
Cc1[nH]n(-c2ccccc2)c(=O)c1N=Nc1ccccc1C(=O)O	n	n	n	n	n	n
O=C(c1ccc(F)cc1)n1ccc(-c2cnc(-c3ccccc3)s2)n1	n	85	n	55	n	n
CCc1nc2ccc(C(=O)Nc3ccc4c(c3)OCO4)cc2nc1CC	n	n	51	n	n	x
CC1Cc2ccccc2N1C(=O)CSc1nncs1 (stereo not drawn)	n	n	n	n	n	x
SMILES	SENP8 block-1	SENP7 inh	SENP8 block-2	SENP6 block	SENP1 FRET inh	Platelet DG rel
N#Cc1ccc(C(=O)Nc2cc(C3CC3)nn2-c2ccccc2)cc1	n	n	n	n	n	n
O=C(/C=C/Nc1ccc(F)cc1)c1ccc(Oc2ncccn2)cc1	n	n	n	n	n	n
O=C(/C=C/Nc1cccc(C(F)(F)F)c1)c1ccco1	n	n	n	n	n	n
COc1ccccc1C(=O)Nc1nc2cc3c(cc2s1)OCO3	n	79	n	n	n	n
COc1ccc(CNC(=O)CNC(=O)c2ccc(C(C)(C)C)cc2)cc1OC	n	n	n	n	n	n
CCOC(=O)NC(=O)/C(C#N)=N\Nc1ccc(Cl)cc1	43.4	n	n	n	n	n
Cc1ccc(C(=O)Nc2ccccc2C(=O)O)cc1S(=O)(=O)NC1CCCCC1	n	n	n	n	n	n
COc1ccc(/C=C2\CC/C(=C\c3ccc(OC)c(OC)c3)C2=O)cc1OC	n	n	n	n	n	n
C/C(=N\NC(=O)COc1ccc([N+](=O)[O-])cc1)c1ccco1	n	n	n	n	n	x
O=C(Nc1nc2ccsc2c(=O)s1)c1ccc(Cl)cc1	n	100.0	94.1	94.8	n	n
CCNc1ccc2noc3c2c1C(=O)c1ccccc1-3	42	n	n	n	n	n
COCCN(C(=O)COC(=O)CCc1nc2ccccc2s1)c1c(N)n(Cc2ccccc2)c(=O)[nH]c1=O	n	n	n	n	n	52
COc1ccc(C)cc1Nc1n[n+](-c2ccccc2)c(-c2ccc(N(C)C)cc2)s1	n	n	n	n	41	n
O=C(Nc1ccccc1F)Oc1cccc(OC(=O)Nc2ccccc2F)c1	n	73	64	69	n	n

High-throughput results from PubChem.
